Measured values taken from ChEMBL document CHEMBL3098105, “7,7'-Diazaindirubin--a small molecule inhibitor of casein kinase 2 in vitro and in cells” (Bioorg Med Chem, 2014).

Key:
Assay type in all cases: functional, cell-based
[1] = Antiproliferative activity against human LXFL 529L cells after 3 days by SRB assay; settings: 72 h
In short: (§1)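 Cells grown at 37 °C, 5% CO2, with 10% heat-inactivated FBS: LXFL529L in RPMI 1640, MCF7 and HT29 in DMEM. Seeded, allowed 24 h growth, then exposed to the drug at various concentrations for 3 days in serum medium. Fixed with TCA for 1 h at 4 °C, stained with 0.4% SRB, eluted in 10 mM Tris pH 10.5, read at 570 nm as % T/C. IC50 taken from dose–response curves of at least three independent experiments.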

[2] = test system: MCF7; experiment: Antiproliferative activity against human MCF7 cells after 3 days by SRB assay; settings: MCF7, 72 h; in short: as §1
[3] = test system: HT-29; experiment: Antiproliferative activity against human HT-29 cells after 3 days by SRB assay; settings: HT-29, 72 h; in short: as §1

Compound | IC50 [2] [µM] | IC50 [3] [µM] | IC50 [1] [µM]
O=C1Nc2ccccc2/C1=C1/Nc2ccccc2C1=O [INDIRUBIN] | 4 | – | 9.9
O=C1Nc2ncccc2/C1=C1/Nc2ccccc2C1=O | 3 | > 10 | 2.9
O=C1/C(=C2\Nc3ncccc3C2=O)Nc2ncccc21 | > 100 | > 100 | > 100

More lines, main results first:

IC50 [2] [µM] | IC50 [3] [µM] | Compound | IC50 [1] [µM]
> 100 | > 100 | O=C1Nc2ncccc2/C1=C1\C(=O)Nc2ncccc21 | > 100
5 | > 10 | O=C1Nc2ccccc2/C1=C1/Nc2ncccc2C1=O | 4.4
